Bioassay records deposited in PubChem by Sanford-Burnham Center for Chemical Genomics.
Hits are enriched below; roughly 1.8% of the tested compounds scored in any of these assays.
Jurkat NFkB inh = lowers PMA/ionomycin-induced NF-kB signal in Jurkat cells | PMA/ionomycin-induced NF-kB luciferase reporter, luminescence | inhibition, % at 4 µM | 330,000 tested, 0.53% active; in the data active = inhibition above about 50%
hiPSC survival = hiPSC single-cell survival enhancement; ATPlite luminescence; 100% = ROCK inhibitor wells, 0% = DMSO; survival enhancement, % at 20 µM; 360,000 tested, 0.044% active; in the data active = survival enhancement above about 18%;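 note: cells exposed to compounds for 16 hours before the ATP read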
697 NFkB inh = inhibitors of the PMA/ionomycin-induced NF-kB reporter in 697 B cells; 697 B-cell NF-kB luciferase reporter, 16 h; inhibition, % at 4 µM; 330,000 tested, 0.33% active; in the data active = inhibition above about 35%
Gli-Sufu block = blocks Gli-Sufu signaling in a luciferase reporter | Sufu-KO-LIGHT fibroblasts, Gli luciferase reporter luminescence | inhibition, % at 5 µM | 340,000 tested, 0.74% active | AID 588413;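 active = inhibition above about 55%, limit read from the data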;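 note: 0% = DMSO-treated cells and 100% = wells with medium but no cells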
Lipid droplet = modulators of hepatic lipid droplet formation. AID 1656. inhibition, % at 6.5 µM. 240,000 tested, 0.4% active. AML12 mouse hepatocytes, oleate lipid droplets, BODIPY imaging;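 active = lipid droplet intensity inhibited by at least 50%, with more than 500 cells counted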
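Test system: AML12 mouse liver cells; schedule: overnight exposure; technique: high-content imaging of BODIPY-stained droplets and DAPI nuclei; read-out: % inhibition of corrected integrated BODIPY droplet signal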
H9c2 TAG inh = triacylglycerol accumulation inhibition; H9c2 cells, Nile Red lipid (TAG) fluorescence; cells loaded with 200 µM oleic acid; inhibition, % at 12.5 µM; 230,000 tested, 0.66% active;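 active = pattern-corrected inhibition of lipid staining of at least 50% with the nuclear-stain viability signal not falling by more than 50%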;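 note: 0% = DMSO wells and 100% = triacsin C control wells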
Hep lipid conf = confirmation of inhibitors of hepatic lipid droplet formation. shares compounds with Lipid droplet. AML12 mouse hepatocytes, BODIPY lipid droplet imaging; droplets induced with 100 µM oleic acid. inhibition, % at 5.2 µM. 870 tested, 65% active;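 active = inhibition of lipid droplet metric at least 50%, with more than 300 cells in each of four replicates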;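 note: plate controls were DMSO with oleic acid for no effect and 5 µM Triacsin-C for full effect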
AML12 tox img = AML12 hepatocyte cytotoxicity (counter-screen); 870 tested, 3% active; z-score at 5 µM; shares compounds with Lipid droplet; AID 463200; AML12 mouse hepatocytes, DAPI nuclear morphology cytotoxicity imaging; hits give high values; cells fed 100 µM oleate overnight; in the data active = z-score above about 6.3;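 note: compound exposure lasted overnight at 37 °C before fixation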
AML12 tox conf = confirmation of cytotoxicity in AML12 mouse hepatocytes. cytotoxicity, % at 50 µM. 530 tested, under 10 active. AML12 mouse hepatocyte viability, ATP luminescence; cells loaded with 100 µM oleic acid. shares compounds with Lipid droplet;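 active = cytotoxicity above 50% in each of four replicates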;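 note: compound exposure lasted overnight at 37 °C before the ATP read; 0% = DMSO-treated cells and 100% = wells with no cells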
* marks the source's active call; other numbers are inactive results; nt = not tested or not shown.

SMILES	Jurkat NFkB inh	hiPSC survival	697 NFkB inh	Gli-Sufu block	Lipid droplet	H9c2 TAG inh	Hep lipid conf	AML12 tox img	AML12 tox conf
O=C(Nc1nc(-c2ccccc2)cs1)C1CCCCN1S(=O)(=O)c1ccc(Cl)cc1 (stereo unspecified)	2	-1	-7	0	62*	nt	91*	-0.081	2
COc1ccc(C(C(=O)NC(C)(C)C)N(CCC(C)C)C(=O)CCC(=O)Nc2cc(C)on2)cc1 (stereo unspecified)	10	-1	13	4	114*	nt	108*	-0.014	10
COc1c(C)cc(Br)cc1C(=O)Nc1cccc(NC(=O)c2ccco2)c1	4	-2	-11	21	60*	nt	97*	0.26	1
Nc1nc(-c2ccccc2)c(N=Nc2cccc3ccccc23)s1	-1	1	9	5	113*	nt	115*	0.42	44
CC(=O)Nc1cccc(OCC(=O)NC(C)c2ccc3ccccc3c2)c1 (stereo unspecified)	-7	0	-1	-3	68*	nt	38	0.15	nt
COc1ccc(CS(=O)c2nc(C)cc(C)c2S(C)(=O)=O)cc1 (stereo unspecified)	-16	2	24	19	-1	4	nt	nt	nt
CCC1(c2ccccc2)NC(=O)N(CC(=O)N(C)Cc2c(F)cccc2Cl)C1=O (stereo unspecified)	7	0	8	12	81*	nt	99*	0.2	14
COc1ccc(C(=O)CCC(=O)Nc2ccc(N3CCCCC3)cc2)cc1OC	-13	2	1	43	92*	nt	108*	0.0011	11
CCOc1ccc(CCNC(=O)COc2cc(=O)n(C)c3ccccc23)cc1OCC	-10	-1	13	-5	100*	nt	101*	-0.38	8
COC(=O)/C(=C\c1ccc2c(c1)c1ccccc1n2C)NC(=O)c1ccccc1	-22	-1	-5	-8	52*	nt	93*	0.98	1
CCOc1ccc(NC(=O)CSc2nc3ccccc3nc2N2CCCC2)cc1	9	-1	6	0	81*	24	106*	-1	13
Cc1cc(C(=O)NC2CCCc3c2cnn3-c2ccc(C)c(C)c2)nc(C)n1 (stereo unspecified)	-3	0	-39	16	58*	18	62	-1.1	0
CCOc1ccc(NS(=O)(=O)c2ccc(C(=O)N3CCC3)cc2)cc1	8	0	-24	19	71*	14	99*	-0.56	14
O=C(CCNC(=O)c1ccco1)NCc1ccc(C(=O)O)cc1	5	6	17	0	nt	4	nt	nt	nt
COC(=O)c1nnn(CC(=O)NC(=O)Nc2cccc(C)c2C)c1C(=O)OC	6	1	4	6	0	nt	nt	nt	nt
COc1ccc(NC(=O)CSc2nc3ccccc3nc2N2CCCC2)cc1Cl	-4	0	18	5	64*	39	96*	-0.14	5
COC(=O)CSc1nc2cc(C)cc(C)c2cc1C#N	-61	1	15	-10	nt	20	nt	nt	nt
CC(C)(C)C(=O)Nc1ccc(Sc2ccc([N+](=O)[O-])cc2)cc1	20	1	-14	13	-7	nt	nt	nt	nt
COc1ccc2[nH]c3c(c2c1)CCN1C(=O)C(CC(=O)NCc2ccc(OC)c(OC)c2)C[C@H](C(=O)N(C(C)C)C(C)C)[C@@]31C (stereo partly specified)	nt	0	5	2	nt	20	nt	nt	nt
COC(=O)c1ccccc1S(=O)(=O)NCc1nc2nc(C)cc(C)n2n1	-10	-2	6	1	6	8	nt	nt	nt
CCOc1ccc(CCNC(=O)C(C)n2nc(C)n3c(cc4occc43)c2=O)cc1OCC (stereo unspecified)	3	0	8	-8	58*	36	94*	-0.17	8
COC(=O)c1cc(OC)c(OC)cc1NC(=S)N1CCN(c2ccccn2)CC1	-7	-1	2	1	13	-9	nt	nt	nt
Cc1cc(C)cc(NC(=O)CSc2nc3ccccc3nc2N2CCCC2)c1	23	-3	5	0	70*	41	107*	-0.28	17
CCOc1ccc(CCNC(=O)CN2C(=O)NC(CCSC)C2=O)cc1OCC (stereo unspecified)	-6	1	17	-2	85*	23	100*	0.33	14
COCCN1CCN(C(=O)c2ccc3c(c2)S(=O)(=O)c2ccccc2C3=O)CC1	7	nt	26	-9	nt	nt	nt	nt	nt
SMILES	Jurkat NFkB inh	hiPSC survival	697 NFkB inh	Gli-Sufu block	Lipid droplet	H9c2 TAG inh	Hep lipid conf	AML12 tox img	AML12 tox conf
CCCCCc1ccc(-c2cn(CCCOCc3ccccc3)nn2)cc1	-1	2	19	14	-7	-6	nt	nt	nt
Cc1ccc(NC(=O)CN(C)C(=O)c2cc(-c3cccs3)nn2-c2ccccc2)cc1	-8	0	-3	-8	nt	-10	nt	nt	nt
O=C(NC1CCCc2c1cnn2-c1cc(F)cc(F)c1)c1ccccn1 (stereo unspecified)	-4	-1	-30	3	64*	9	100*	0.75	12
CCCc1cc(N2CCOCC2)n2nc(C)c(-c3ccccc3)c2n1	-6	1	-7	3	64*	nt	96*	0.76	-2
Cc1c(NC(=O)c2ccc(C(C)(C)C)cc2)cccc1[N+](=O)[O-]	-56	0	-9	-48	16	nt	nt	nt	nt
CN1OC[C@@H]2CN(Cc3ccc4c(c3)OCO4)[C@H](c3ccc(N4CCCCC4)cc3)C[C@@H]21	nt	0	nt	nt	nt	nt	nt	nt	nt
CCOc1ccc(CCNC(=O)Cn2cccc2C(=O)c2ccccc2)cc1OCC	5	-2	-10	-8	84*	nt	109*	0.41	13
C=CCN(C(=O)c1csnn1)C(C(=O)NC1CCCCC1)c1ccccc1F (stereo unspecified)	-11	0	-7	-12	56*	nt	93*	-0.66	12
Cc1cccc(NC(=O)Cn2cc(C(=O)C3CC3)c3ccccc32)c1	21	0	19	-26	51*	nt	93*	-0.11	20
O=[N+]([O-])c1ccc(N/N=C/c2c[nH]c3ccccc23)cc1	47	-2	7	3	nt	-37	nt	nt	nt
CCN(CC)C(=O)C1CCCN(C(=O)Nc2ccccc2)C1 (stereo unspecified)	-15	0	-1	-2	2	nt	nt	nt	nt
CCOc1ccc(C(=O)OCC(=O)N2CC(C)OC(C)C2)cc1OCC (stereo unspecified)	1	0	3	16	26	nt	nt	nt	nt
CC1CCCCN1Cc1c(O)ccc2c(=O)c(-c3ccccc3)coc12 (stereo unspecified)	-7	0	-25	-4	87*	nt	-35	1	nt
